Experimental data as given in the RNAGym collection of RNA variant scans (doi:10.1126/science.aae0568).
Fewer inactive variants are shown than the library holds.

B1: tRNA (parent)
chain: GUUCCGUUGGCGUAAUGGUAACGCGUCUCCCUCCUAAGGAGAAGACUGCGGGUUCGAGUCCCGUACGGAACG

Variants of: B1
Assay: yeast fitness relative to wild type (ratio to wild type); higher = fitter; tRNA-Arg(CCU), competitive growth, 37 C, YPD
How it was run: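 Genotype frequency changes were the basis for Darwinian fitness relative to wild type. The frequencies came from 100-nucleotide paired-end sequencing of gene amplicons from the start population and each end population of pooled yeast strains with tRNA-Arg(CCU) gene variants at the native locus. Competition ran in YPD at 37°C for 24 hours in six replicates, genotypes needed ≥ 100 starting reads, and estimates < 0.5 were set to 0.5.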

Row | Variant | yeast fitness
1 | GUUCCGUUGGCGUAAUGGUAAUGCGUCUCGCUCCUAAGGAGAAGACUGCGGGUUCGAGUCUCGUCUGGAACG | ≤ 0.5
2 | GUUCCGUUGGCGUAAUGGUAAUGUGUCUCCCUCCUAAGGAGAAGACUGCGCGUUCGAGUCCCGUACGGAACG | ≤ 0.5
3 | GUUCCGUUGGCGUAAUGGUAAUGCGUCUCCCUCCUAAGGUGAAGACCGCGGGUUCGAGUCCCGUACGGAACG | 0.544
4 | GUUCCGUUGGCGUAAUGGUAAUGAGUCUCCCUCCUAAGGAGGAGACUGCGGGUUCGAGUCCCGUACGGAACG | ≤ 0.5
5 | GUUCCGUUGGCGUAAUGGUAAGGCGUCUCCCCCCUAAGGAGAGGACUGCGGAUUCGAGUCGCGUACGGAACG | ≤ 0.5
6 | GUUCCGUUGGCGUAAUGGUAAUGCGUCUCCGUCCUAAAGAGAAGACAGCGGGUUCGAGUCCCGUACGGAACG | ≤ 0.5
7 | GUUCCGUUGGCGUAAUGGUAAUGCGUCUCGCUCCUAAGGAGAAGACUGUGGGUUCGAGUCCCGUACGGAACG | ≤ 0.5
8 | GUUCCGUUGGCGUAAUGGUAAUGCGUCUCCUUCCUAAGGAGAAGUCUGCGGGUUUGAGUCCCGUACGGAUCG | ≤ 0.5
9 | GUUCCGUUGGCGUAAUGGUAAUGCGUCUCCCUCCUAAGGAGAAGACUGCGGGUUCGAGUCCCGUGCGCAACG | 0.534
10 | GUUCCGUUGGCGUAAUGGUAAGGCGUCUCCCUCCUAAGGAGAAGACUGCGGGUUCGAAUCCCGUACGGAACG | 1.07
11 | GUUCCGUUGGCGUAAUGGUAAUGCGUCUACCUCCUAAGGAGAAGACUGCGGGUUGGAGUCCCGUUCAGAACG | 0.578
12 | GUUCCGUUGGCGUAAUGGUAAUGGGUCUCCCUCCUAAGGAGAAGACCGCGGGUUCGAGUCACGUACGGAACG | ≤ 0.5
13 | GUUCCGUUGGCGUAAUGGUAAUGCGUCUCCCUCCUAAGGGGAUGAGUGGGGGUUCGAGUCCCGUACGGAGCG | ≤ 0.5
14 | GUUCCGUUGGCGUAAUGGUAAUGCGUCUCCCUCCUAAGGUGAUGAUUGCGGGUUUGAGUCCCGUUCGGAACG | ≤ 0.5
15 | GUUCCGUUGGCGUAAUGGUAAUGCGUCUCCCUCCUAAGGUGAUGACUGCGGGUUCGAGUCCCGUACGGAACG | ≤ 0.5
16 | GUUCCGUUGGCGUAAUGGUAAUGCGUCUCUCUCCUAGGGAGAAGACUGCGGGUUCGAGUCCCGUACGGAACG | 0.526
17 | GUUCCGUUGGCGUAAUGGUAAGGCGUCUCCCACCUAAGGAGAAGACUGCGGGUUCGAGUCCCGUACGGAACG | 0.71
18 | GUUCCGUUGGCGUAAUGGUAAGGCGUCACCGUCCUAAGAAGAAGACUGCGGGUUAGAGUCCCGUACGCAACG | ≤ 0.5
19 | GUUCCGUUGGCGUAAUGGUAAUGCGUCUCCCUCCUAAGGAGGAGACUGCGGGUUGGAGUCCCGUACGGAUCG | 0.556

Row | Variant | yeast fitness
20 | GUUCCGUUGGCGUAAUGGUAAGGCGUCUCCCUCCUAAGGAGAAGACAGCGGGUUCGAGUCCCGUACGGACCG | ≤ 0.5
21 | GUUCCGUUGGCGUAAUGGUAAUGCGUCUCCCUGCUAAGGAGAAGACUGCGGGUUCGACUCCCGUACGGAACG | 0.525
22 | GUUCCGUUGGCGUAAUGGUAAUGCGUCUCGCUCCUUAGGAGAAGAGUGCGGGUUCGAGUCCCGUACGGAACG | ≤ 0.5
23 | GUUCCGUUGGCGUAAUGGUAAUGCGUCUCCCUCCUAAGGAGACGAAUGCGGGUUCGAGUCCCGUACGGAACG | 0.626
24 | GUUCCGUUGGCGUAAUGGUAAUGCGUCUCUCUUCUAAGGAGAAGCCUGCGGGUUCGAGUCCCGUAUGGAACG | ≤ 0.5
25 | GUUCCGUUGGCGUAAUGGUAAUGCGUCUCCCUGCUAAGGAGCAGACUGGGGGUUCGACUCCGGUACGGAACG | ≤ 0.5
26 | GUUCCGUUGGCGUAAUGGUAAUGUGUUUCCUUCCUAAGGAGAAGACUGCGGGUUCGAGUCCUGUACGGAACG | ≤ 0.5
27 | GUUCCGUUGGCGUAAUGGUAAGGCGUCUCCCUCCUAAGGAGAAGACUGCGGGUUCGAGUCCCGUACGAAACG | 0.813
28 | GUUCCGUUGGCGUAAUGGUAAGGCGUCUCCCCCCUAAGGAGAAGACUGCGGGUUCGAGUCCCGUACAGAACG | 0.564
29 | GUUCCGUUGGCGUAAUGGUAAGGCGUCACCCUCCUAAGGUGAAGACUGCGGGUUCGUGUCCCGUACGGAACG | 0.657
30 | GUUCCGUUGGCGUAAUGGUAAUGCGUCUCCCUCCUAAGGAGUAUACUGCGGGUUCGAGUCCCAUACGGAACG | 0.608
31 | GUUCCGUUGGCGUAAUGGUAAUGCGUCUCCGUCCUAAGGAGAAGACUGCGGGUUCGAGUCCCGAAAGGAACG | ≤ 0.5
32 | GUUCCGUUGGCGUAAUGGUAAUGCGUCUCACUCUUAACGAGAAGACUGCGGGUUCGAGUCCCGUACGGAACG | ≤ 0.5
33 | GUUCCGUUGGCGUAAUGGUAAUGCGUCUCCCUCCUCAGGAGAAGACUGCGGGUUCGAGUCCCGUACGGCACG | ≤ 0.5
34 | GUUCCGUUGGCGUAAUGGUAAUGCGUCUCCCUCCUAAGGAGAAGACUGCGGGUUCGAGUCCCGUACGGACCG | 0.859
35 | GUUCCGUUGGCGUAAUGGUAAUGCGUUUCCCUGCUAAGGAGAACACUGCGGGUUCGAGUCCCGUACGGAACG | ≤ 0.5
36 | GUUCCGUUGGCGUAAUGGUAAUGCGUCUCUCUCCUAAGGAGAAGACUGCGGGUUCGGGUCCCGUACGGAACG | ≤ 0.5
37 | GUUCCGUUGGCGUAAUGGUAAUGCGUGGCCCUCCUAAGGAGAAGACUGCGGGUUCGAGCCCCGUACGGAACG | ≤ 0.5
